We go through 91 compounds from PubChem BioAssay AID624467 (The Scripps Research Institute Molecular Screening Center, 2012).

Out of some 360,000 compounds screened, about 3,600 (1%) were called active.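 The calls were made as follows: active = activation above the mean activation of all test compounds in the run plus 3 SD (cut at about 38% in these data); inactive = the rest.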 Shown is part of a subset that was picked to be rich in actives.

Sequence of Trace amine-associated receptor 1 (Homo sapiens) (Q96RJ0 whole entry, looked up): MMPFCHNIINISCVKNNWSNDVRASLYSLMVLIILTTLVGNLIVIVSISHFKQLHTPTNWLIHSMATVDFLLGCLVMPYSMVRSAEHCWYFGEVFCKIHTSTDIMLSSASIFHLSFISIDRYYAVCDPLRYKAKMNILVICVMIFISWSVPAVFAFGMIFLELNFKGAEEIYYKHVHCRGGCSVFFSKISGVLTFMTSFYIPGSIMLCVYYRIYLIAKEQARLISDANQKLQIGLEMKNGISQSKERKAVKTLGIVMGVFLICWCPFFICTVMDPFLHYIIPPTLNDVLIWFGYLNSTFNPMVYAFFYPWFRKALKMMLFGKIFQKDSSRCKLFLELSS

The experiment addresses Trace amine-associated receptor 1 (Homo sapiens) (UniProt Q96RJ0). The experiment can be described thus: human TAAR1 agonists, primary screen, Fluo-8 calcium fluorescence, CHO RD-HGA16 cells (AID 624467). The note with it: CHO RD-HGA16 TAAR1, Fluo-8 calcium fluorescence; at 3 µM; stronger effect = higher value; vehicle wells 0%, saturating PEA agonist 100%. Put shortly: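 Signal – calcium-sensitive Fluo-8 signal, excitation 470-495, emission 515-575 nm · System – RD-HGA16 (CHO) cells co-expressing Gα16 and hTAAR1 · Incubation – 17-24 h seeding, 75 min 37 °C dye, 30 min RT · Compound dosing – 3 µM single concentration · Repeats – no replicates (n 1)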
As for `CCCOc1ccc(N2C(=O)CC(N(CCc3ccc(S(N)(=O)=O)cc3)C(C)=O)C2=O)cc1` (stereo unspecified), the activation is 1.5% (inactive).
As for `O=C(COC(=O)c1cccc(Cl)c1)NC(=O)NCc1ccccc1`, the activation was 2.7% (inactive).
In the case of `Cc1ccc(O)c(/C=N/NC(=O)COc2ccc3c(C)cc(=O)oc3c2)c1`, the activation was 6.72% (inactive).
Turning to `CN(c1cccc(NC(=O)Nc2ccc(Cl)cc2)c1)S(C)(=O)=O`, the activation was 46.9% (active).
Take `Cc1ccc(Cl)c(OCC(=O)N2CCc3ccccc3C2)c1`: the activation is 0.5% (inactive).
On to `COc1ccc(C(N)c2csc(NC(=O)Nc3cccc(C(F)(F)F)c3)n2)cc1` (stereo unspecified), for which the activation was 50.9% (active).
As to `O=C(COc1ccc(Br)cc1F)NC1CCN(Cc2ccccc2)CC1`, the activation is 7.63% (inactive).
For `Cc1ccc(NC(=O)Nc2cc(-c3ccccc3)nn2C)cc1Cl` the value was 11.2% (inactive); for `CCCc1nc2c(c(=O)c3ccccc3n2C)c(=O)n1C1CCCCCC1`, 46.7% (active); for `O=C(NCc1ccccc1)[C@H]1CCCN1C(=O)[C@H]1CCCN1C(=O)N1CCOCC1`, 1.52% (inactive).
With `CN(c1ccccc1)S(=O)(=O)c1ccc(C(=O)NCc2cccnc2)cc1`, the activation is 3.27% (inactive).
As for `COc1ccc(C(CC(=O)N2CCN(c3ccccc3)CC2)c2c(O)cc(OC)cc2OC)cc1` (stereo unspecified), the activation is 2.38% (inactive).
For the compound `Cc1nc(NC(=O)C(C)(C)C)sc1[N+](=O)[O-]`, the activation was 1.6% (inactive).
The value for `CCCC1CCC(=NNC(=S)NCCc2ccccc2)CC1` (stereo unspecified) was 54.9% (active); that for `CCOC(=O)C1=C(O)/C(=C/c2cc(C)n(-c3ccccc3)c2C)N=C1C` was 8.89% (inactive).
The value for `O=C(NCCCN1CCOCC1)c1cn(-c2ccccc2)nc1-c1ccc(F)cc1` was 3.53% (inactive); that for `Cc1ccc(N2C(=O)CC(NCc3ccc4c(c3)OCO4)C2=O)cc1Cl` (stereo unspecified) was 1.12% (inactive); that for `COc1ccc2c(c1)C(=O)CC(c1ccccc1)O2` (stereo unspecified) was 5.95% (inactive).
Regarding `COC(=O)c1ccc2nc(-c3ccc(OC)c(OC)c3)c(Cc3ccccc3)n2c1`, the activation is -2.01% (inactive).
As for `CCCCSc1nc2c(c(=O)n1CC)SC(C)C2` (stereo unspecified), the activation was 10% (inactive).
The value for `CC1CN(S(=O)(=O)c2cccc(C(F)(F)F)c2)CN1C(=O)N1CCOCC1` (stereo unspecified) was -1.03% (inactive).
For `Cc1cccnc1CCNC(=O)C1CCC(=O)N(Cc2cccc(F)c2)C1` (stereo unspecified), the activation is 0.59% (inactive).
The value for `COc1ccccc1N1CCN(C(=O)c2cn(-c3ccccc3)nc2-c2cccnc2)CC1` was 19.1% (inactive).
In the case of `CC1CCN(C(=O)c2cccc(S(=O)(=O)N3CCCc4ccccc43)c2)CC1`, the activation is 2.06% (inactive).
For `CCC(C(=O)Nc1ccc(C(C)C)cc1)c1ccccc1` (stereo unspecified) the value was 95.2% (active); for `CCCSc1nc2c(c(=O)n(C)c(=O)n2C)n1Cc1ccc(C)cc1`, 52.6% (active).
Consider `O=C(COc1ccc(F)cc1Br)NCC1COc2ccccc2O1` (stereo unspecified), for which the activation was -1.29% (inactive).
`C=CCOc1ccccc1/C=N/NC(=O)Cc1ccccc1`: the activation is 3.06% (inactive).
The value for `C[C@@H]1CN([C@@H](C)CO)S(=O)(=O)c2ccc(C#Cc3cccc(F)c3)cc2O[C@H]1CN(C)S(=O)(=O)c1cn(C)cn1` was 20.9% (inactive).
As to `Cc1nc2c(OCc3ccc(Cl)cc3)cccn2c1N(C)Cc1cccs1`, the activation was 0.87% (inactive).
Consider `CN(C(=O)c1cccc(NC(=O)C2CCN(C(=O)OC(C)(C)C)CC2)c1)C1CCC1`, for which the activation was 12.7% (inactive).
As for `COc1ccc(C(=O)NC(=S)NNC(=O)CCc2ccccc2)cc1`, the activation is 108% (active).
For `CS(=O)(=O)N(CC(=O)N1CCc2ccccc2C1)c1ccc(Br)cc1` the value was 2.37% (inactive); for `O=C(CSc1nc(-c2ccco2)cc(C(F)(F)F)n1)N1CCc2ccccc2C1`, 19.4% (inactive); for `Cn1nc(C(F)(F)F)c(C(=O)Nc2cccc(C(F)(F)F)c2)c1SCc1ccc(Cl)cc1`, 11% (inactive).
Turning to `Cn1nccc1NC(=O)CC(CC(=O)O)c1ccccc1` (stereo unspecified), the activation was 1.46% (inactive).
Take `O=C(NCCN1CCOCC1)/C(=C/c1ccc(F)cc1)NC(=O)c1ccccc1`: the activation was -2.27% (inactive).
For `CCCCCc1c(-c2cccc(Br)c2)ncn1CCc1ccccc1OC` the value was 50.1% (active); for `O=C(NCCC1=CCCCC1)c1ccc(-n2cncn2)cc1`, 1.68% (inactive); for `O=C(CSCc1ccc(Br)cc1)Nc1ccc(S(=O)(=O)N2CCCCCC2)cc1`, 23.4% (inactive).
Turning to `OC(c1ccccc1)(c1ccccc1)C1CCN(CCCOc2ccccc2)CC1`, the activation was 23.6% (inactive).
For `O=C(NN=Cc1ccco1)C(=O)Nc1ccc(Cl)c([N+](=O)[O-])c1`, the activation was 1.63% (inactive).
For `COc1cc(OC)c(-n2cc(-c3ccc(Cl)cc3)[nH]c2=O)cc1Cl`, the activation was 135% (active).
Regarding `CN1C(=O)/C(=N/OC(=O)c2ccccc2Br)c2ccccc21`, the activation was 2.86% (inactive).
For `Cc1cc(C)n(CCNS(=O)(=O)c2ccc(Cl)cc2)n1`, the activation is 2.21% (inactive).
As to `COc1ccc(C(=O)N2CCCCC2c2cc(C(=O)Nc3ccccc3)no2)cc1` (stereo unspecified), the activation is -0.19% (inactive).
In the case of `CCOC(=O)/C=C/c1ccccc1O`, the activation is 0.06% (inactive).
For `CCc1ccc(-c2nn(-c3ccccc3C)cc2C(=O)N2CCN(C3CCS(=O)(=O)C3)CC2)cc1` (stereo unspecified) the value was 1.27% (inactive); for `CCCCNc1cccc2c1S(=O)(=O)N[C@@H](C)CO2`, -1.01% (inactive); for `CN(C)CCCN(C(=O)c1ccc(S(=O)(=O)N2CCCCCC2)cc1)c1nc2ccc(Br)cc2s1`, 58.3% (active).
On to `CSc1nc(N)c(C#N)c(-c2ccccc2Cl)c1C#N`, for which the activation is 56.9% (active).
Turning to `Cc1ccccc1S(=O)(=O)Cc1ccc(C(=O)NCCN2CCCCC2C)o1` (stereo unspecified), the activation is 8.73% (inactive).
In the case of `CC1CCc2sc(C(=O)N/N=C/C3CCCCC3)cc2C1` (stereo unspecified), the activation is 5.23% (inactive).
On to `CC(NC(=O)CC1SC(N)=NC1=O)c1ccccc1` (stereo unspecified), for which the activation is 4.22% (inactive).
In the case of `CSc1ccc(-c2c(C#N)c(N)nc3c2c(C)nn3-c2ccccc2)cc1`, the activation is 8.14% (inactive).
For `COC(=O)C1=C(C)N(Cc2ccccc2C(F)(F)F)C(=NCc2ccc(OC)cc2)NC1c1cccc(C(F)(F)F)c1` (stereo unspecified) the value was 9.5% (inactive); for `CC(C)(C)CC(=O)Nc1nc(C(N)Cc2ccc(C(F)(F)F)cc2)cs1` (stereo unspecified), 63.4% (active).
The value for `COC(=O)C1=C(C)N(Cc2ccc(F)cc2)C(=S)NC1c1cccc(Cl)c1` (stereo unspecified) was -0.89% (inactive); that for `COc1ccccc1C(=O)N1O[C@]23C=C[C@]14C[C@@H](O)CC[C@]4(C)C2CC[C@]1(C)[C@@H]([C@H](C)/C=C/[C@H](C)C(C)C)CC[C@H]13` (stereo partly specified) was -1.12% (inactive).
As for `CN(C)S(=O)(=O)c1cc(C(=O)Nc2ccn(C)n2)c(Cl)cc1Cl`, the activation was 2.93% (inactive).
As to `COc1ccc(N(C(=O)CNC(=O)c2ccco2)C(C(=O)NCC2CCCO2)c2ccccc2)cc1Cl` (stereo unspecified), the activation is 14% (inactive).
Take `Cc1ccc(OC(=O)c2cncc(Br)c2)c(C)c1`: the activation is 6.31% (inactive).
`CCC(C)NC(=O)/C=C/c1ccc(S(=O)(=O)NCc2ccco2)cc1` (stereo unspecified): the activation is 0.26% (inactive).
For `CC(=O)Oc1ccc(Cn2c(C)c(C(=O)NCc3ccc(C#N)cc3)sc2=O)cc1`, the activation was 140% (active).
For `Cn1nnc(NC(=S)NC(=O)c2ccccc2)n1`, the activation was 0.43% (inactive).
As to `O=C(Cn1nc(C(=O)O)c2ccccc2c1=O)Nc1ccc(F)cc1`, the activation was 6.51% (inactive).
In the case of `CC[C@H](C)[C@H]1CNC(=O)C(=O)N1CC1CCN(CCc2ccc(OC)c(OC)c2)CC1`, the activation is -0.17% (inactive).
For `S=C(NCCCc1cnc[nH]1)NCCCN(Cc1ccc(Cl)c(Cl)c1)c1ccc(Br)cn1` the value was 44.3% (active); for `COc1ccc(-c2cn[nH]c2-c2ccc(OC)cc2)cc1`, 5.38% (inactive); for `COc1ccc2nc3n(c(=O)c2c1)-c1ccc(Cl)cc1C(=O)NC3Cc1ccccc1` (stereo unspecified), 4.87% (inactive).
Regarding `CCOc1ccc(Br)cc1CSC(=N)N`, the activation was 70.5% (active).
As to `Cc1ccc2cc(C)c(N3CCN(c4ccc(F)cc4)CC3)nc2c1`, the activation is 1.28% (inactive).
Take `CN(C)CCCN(C(=O)c1ccc(S(=O)(=O)N2CCCc3ccccc32)cc1)c1nc2ccc(F)cc2s1`: the activation is 58.5% (active).
In the case of `CC1(C(=O)OCC(=O)Nc2ncc(Cl)cc2Cl)CC1(Cl)Cl` (stereo unspecified), the activation was -0.29% (inactive).
For `Cc1cc(C(=O)NNC(=S)Nc2ccccc2C)cs1` the value was 7.69% (inactive).
Turning to `CCOC(CNC(=O)C(=O)NCC(c1ccco1)N1CCN(c2ccc(OC)cc2)CC1)OCC` (stereo unspecified), the activation is 3.05% (inactive).
For `O=C(NNC(=S)Nc1ccc(Br)cc1Cl)c1ccco1` the value was 3.5% (inactive).
In the case of `CCN1C(=O)N[C@@H]2C[C@H](C(=O)N3CCCC3)[C@H](C)[C@H](c3ccccc3)C[C@@H]21`, the activation is 0.86% (inactive).
For the compound `CC(=O)c1ccc(S(=O)(=O)NCC2CCN(C(=O)C(=O)c3cccs3)CC2)cc1`, the activation is 6.58% (inactive).
For `Cn1cnnc1SCc1nnc(-c2ccccc2Br)o1`, the activation is 11.2% (inactive).
On to `CC(=O)c1ccc(Nc2nc(C(N)c3ccccc3)cs2)cc1` (stereo unspecified), for which the activation is 4.52% (inactive).
In the case of `C=CCN1C(=NC(=O)COc2ccccc2)SC2CS(=O)(=O)CC21` (stereo unspecified), the activation was 2.44% (inactive).
With `CCCCCCCCN1C(=O)[C@@H](CC(=O)N2CCN(C(=O)OCC)CC2)C[C@@]2(C(=O)OC)C1=C[C@H](C1CCCC1)O[C@@H]2C`, the activation is -2.04% (inactive).
Consider `Cc1ccc(Cl)cc1N1CCN(C(=O)c2cccc3c(=O)c(C)c(-c4ccccc4)oc23)CC1`, for which the activation was 78% (active).
As to `COc1ccc(C(CNC(=O)c2ccc(NS(=O)(=O)c3ccc(F)c(C)c3)cc2)N(C)C)cc1` (stereo unspecified), the activation was 3.7% (inactive).
Consider `O=C(C(=O)N1CCC(CNS(=O)(=O)Cc2ccccc2)CC1)c1cc2ccccc2o1`, for which the activation was 3.18% (inactive).
Turning to `CN(C)C(=O)N1CCN(C(=O)[C@@H](Cc2ccccc2)NC(=O)[C@H]2O[C@@H](n3ccc(N)nc3=O)[C@H](O)[C@@H]2O)CC1`, the activation was 1.21% (inactive).
The value for `O=S(=O)(NCCc1ccccn1)c1cc(Cl)cc(Cl)c1O` was 3.97% (inactive).
The value for `O=C(Cc1ccc(Cl)cc1)NC(=S)Nc1ccccc1O` was 138% (active).
As for `CCn1cc(CN2CCC(C(=O)Nc3cccc(-c4cccc(Cl)c4)c3)CC2)c(C)n1`, the activation is 19.7% (inactive).
Take `COc1ccc(CC(N)c2csc(NC(=O)Cc3ccccc3)n2)cc1` (stereo unspecified): the activation was 56.1% (active).
